Active and inactive are the calls of the source.
Tests used:
[1] = biological target: T1, Cholesteryl ester transfer protein (Homo sapiens) (UniProt P11597); assay: Inhibition of human recombinant CETP-mediated cholesteryl ester transfer activity at 100 uM after 1 hr by fluorescent cholesteryl esters transfer assay relative to control
T1 sequence (whole entry): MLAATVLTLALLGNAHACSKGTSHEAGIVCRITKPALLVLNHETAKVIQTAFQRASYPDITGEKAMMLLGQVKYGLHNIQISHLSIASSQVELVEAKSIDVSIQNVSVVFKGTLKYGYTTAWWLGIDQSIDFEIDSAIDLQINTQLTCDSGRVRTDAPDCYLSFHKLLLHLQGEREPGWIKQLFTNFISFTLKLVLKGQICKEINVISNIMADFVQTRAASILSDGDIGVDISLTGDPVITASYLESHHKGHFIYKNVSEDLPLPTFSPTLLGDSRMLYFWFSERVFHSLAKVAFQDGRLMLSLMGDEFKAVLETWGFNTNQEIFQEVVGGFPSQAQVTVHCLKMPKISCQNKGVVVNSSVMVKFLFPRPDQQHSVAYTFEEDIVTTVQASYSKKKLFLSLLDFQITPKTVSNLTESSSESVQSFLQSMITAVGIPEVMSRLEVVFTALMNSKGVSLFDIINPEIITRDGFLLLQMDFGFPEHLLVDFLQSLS

Mus musculus [2] = assay: Increase in HDL-cholesterol level in C57BL/6 mouse expressing cynomolgus monkey CETP gene assessed as change in HDL-C level at 10 mg/kg, po BID measured 24 hrs after first dose; type: functional
[3] = biological target: T2, Cholesteryl ester transfer protein (Homo sapiens, UniProt P11597); assay: Inhibition of human recombinant CETP-mediated cholesteryl ester transfer activity after 1 hr by fluorescent cholesteryl esters transfer assay
T2 sequence (P11597 whole entry): T1 sequence (whole entry)

Mus musculus [4] = assay: Increase in HDL-cholesterol level in C57BL/6 mouse expressing cynomolgus monkey CETP gene assessed as change in HDL-C level administered orally twice daily and measured 24 hrs after first dose; type: functional, organism-based
How it was run: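 Pre-dose retro-orbital bleed. Dosed 10 mg/kg PO BID at 0 and 7 h in DMSO/cremophor/saline (4:4:92). Terminal cardiac-puncture bleed at 24 h. HDL-C by enzymatic kit; change from baseline, mean of 5 mice. A change of 5 mg/dL or less was generally considered not significant.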

Mus musculus [5] = assay: Increase in HDL-cholesterol level in C57BL/6 mouse expressing cynomolgus monkey CETP gene assessed as change in HDL-C level at 0.3 mg/kg, po BID measured 24 hrs after first dose; type: functional
How it was run: (§1)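 Baseline retro-orbital bleed. Oral BID dosing in DMSO/cremophor/saline (4:4:92). Euthanized 24 h after the first dose with cardiac-puncture bleed. HDL-C by enzymatic kit on pre- and post-dose samples. Change from baseline reported as mean ± SEM, 9 mice per dose.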

Mus musculus [6] = assay: Increase in HDL-cholesterol level in C57BL/6 mouse expressing cynomolgus monkey CETP gene assessed as change in HDL-C level at 1 mg/kg, po BID measured 24 hrs after first dose; type: functional; how it was run: as §1
Mus musculus [7] = assay: Increase in HDL-cholesterol level in C57BL/6 mouse expressing cynomolgus monkey CETP gene assessed as change in HDL-C level at 3 mg/kg, po BID measured 24 hrs after first dose; type: functional; how it was run: as §1
[8] = Blood clearance in C57BL/6 mouse at 0.6 mg/kg, iv and 2 mg/kg, po; type: ADME, organism-based; conditions: whole blood
How it was run: (§2)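 Male C57BL/6 mice. IV dosing at 0.6 mg/kg, formulated in DMSO:PEG400:water (10:55:35, v/v/v). Oral dosing at 2 mg/kg, formulated in DMSO:cremophor:saline (2:4:94, v/v/v). Reported parameters were blood clearance, volume of distribution, terminal half-life, IV- and PO-normalized AUC, Cmax and Tmax in plasma after oral dosing, and oral bioavailability.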

[9] = Volume of distribution in C57BL/6 mouse at 0.6 mg/kg, iv and 2 mg/kg, po; type: ADME, organism-based; conditions: in vivo; how it was run: as §2
Mus musculus [10] = assay: Terminal half life in C57BL/6 mouse at 0.6 mg/kg, iv and 2 mg/kg, po; type: ADME, organism-based; conditions: in vivo; how it was run: as §2
Mus musculus [11] = assay: Dose-normalized AUC in C57BL/6 mouse at 0.6 mg/kg, iv; type: ADME, organism-based; design: dose 0.6 mg/kg, route intravenous; conditions: in vivo; how it was run: as §2
Mus musculus [12] = assay: Dose-normalized AUC in C57BL/6 mouse at 2 mg/kg, po; type: ADME, organism-based; design: dose 2 mg/kg, route oral; conditions: in vivo; how it was run: as §2
[13] = Cmax in C57BL/6 mouse at 2 mg/kg, po; type: ADME, organism-based; design: dose 2 mg/kg, route oral; conditions: in vivo; how it was run: as §2
[14] = Tmax in C57BL/6 mouse at 2 mg/kg, po; type: ADME, organism-based; design: dose 2 mg/kg, route oral; conditions: in vivo; how it was run: as §2
[15] = Oral bioavailability in C57BL/6 mouse at 2 mg/kg; type: ADME, organism-based; conditions: in vivo; how it was run: as §2

Structure (SMILES) | inhibition [1] [%] | IC50 [3] [nM] | Activity (Mus musculus [2]) | also measured
CC[C@@H]1[C@@H](c2cc(C(F)(F)F)cc(C(F)(F)F)c2)OC(=O)N1Cc1cc(C(F)(F)F)ccc1-c1cc(C(C)C)ccc1OC (racemic) | 49 | – | – | –
COc1ccc(C(C)C)cc1-c1ccc(C(F)(F)F)cc1CN1C(=O)O[C@@H](c2cc(C(F)(F)F)cc(C(F)(F)F)c2)[C@@H]1C | 20 | – | – | –
COc1ccc(C(C)C)cc1-c1ccc(C(F)(F)F)cc1CN1C[C@@H](c2cc(C(F)(F)F)cc(C(F)(F)F)c2)OC1=O | 93 | 93 | inactive | –
COc1cc(F)c(C(C)C)cc1-c1ccc(C(F)(F)F)cc1CN1C(=O)O[C@H](c2cc(C(F)(F)F)cc(C(F)(F)F)c2)[C@@H]1C [ANACETRAPIB] | – | – | – | Activity (Mus musculus [4]): Dose-dependent effect; Activity (Mus musculus [5]): 14 mg/dL; Activity (Mus musculus [6]): 16.4 mg/dL; Activity (Mus musculus [7]): 21.7 mg/dL; clearance [8]: 11 mL/min/kg; Vd [9]: 2 L/kg; beta t1/2 (Mus musculus [10]): 3.6 h; AUC/dose (Mus musculus [11]): 2.4 µM·kg·h/mg; AUC/dose (Mus musculus [12]): 0.356 µM·kg·h/mg; Cmax [13]: 280 nM; Tmax [14]: 1 h; bioavailability [15]: 15%
COc1ccc(C(C)C)cc1-c1ccc(C(F)(F)F)cc1CN1C(=O)O[C@H](c2cc(C(F)(F)F)cc(C(F)(F)F)c2)[C@H]1C | 90 | – | – | –
COc1ccc(C(C)C)cc1-c1ccc(C(F)(F)F)cc1CN1C(=O)O[C@@H](c2cc(C(F)(F)F)cc(C(F)(F)F)c2)[C@H]1C | 8 | – | – | –
COC(=O)N(Cc1cc(C(F)(F)F)cc(C(F)(F)F)c1)Cc1cc(C(F)(F)F)ccc1-c1cc(C(C)C)ccc1OC | 87 | 126 | 15 mg/dL | –
CC[C@H]1[C@@H](c2cc(C(F)(F)F)cc(C(F)(F)F)c2)OC(=O)N1Cc1cc(C(F)(F)F)ccc1-c1cc(C(C)C)ccc1OC (racemic) | 87 | 268 | – | –
COc1ccc(C(C)C)cc1-c1ccc(C(F)(F)F)cc1CN1C(=O)O[C@@H](c2ccccc2)[C@H]1C | 90 | 5670 | – | –
COc1ccc(C(C)C)cc1-c1ccc(C(F)(F)F)cc1CN1C(=O)O[C@H](c2ccccc2)[C@@H]1C | 94 | 39.3 | 6.3 mg/dL | –

Now from value to molecule, other results behind:

inhibition [1] [%] | IC50 [3] [nM] | Structure (SMILES) | Activity (Mus musculus [2]) | also measured
46 | – | COc1cc(F)c(C(C)C)cc1-c1ccc(C(F)(F)F)cc1CN1C(=O)O[C@](C)(c2cc(C(F)(F)F)cc(C(F)(F)F)c2)[C@@H]1C | – | –
97 | 25.6 | COc1cc(F)c(C(C)C)cc1-c1ccc(C(F)(F)F)cc1CN1C[C@@H](c2cc(C(F)(F)F)cc(C(F)(F)F)c2)OC1=O | 6.3 mg/dL | –
88 | – | COC(=O)N(Cc1cc(C(F)(F)F)cc(C(F)(F)F)c1)Cc1cc(C(F)(F)F)ccc1-c1cc(C(C)C)c(F)cc1OC | 15 mg/dL | –
94 | – | COc1cc(F)c(C(C)C)cc1-c1ccc(C(F)(F)F)cc1CN1C(=O)O[C@H](c2cc(C(F)(F)F)cc(C(F)(F)F)c2)C1(C)C | 17 mg/dL | –
21 | – | COc1cc(F)c(C(C)C)cc1-c1ccc(C(F)(F)F)cc1CN1C(=O)O[C@@H](c2cc(C(F)(F)F)cc(C(F)(F)F)c2)C1(C)C | – | –

From ChEMBL document CHEMBL1799941 (J Med Chem, 2011)
